“And” between values parts separate entries of the source, which are not always exact repeats. Equal entries are not always repeated.
Experiments:
Rattus norvegicus [1] = experiment: Compound was tested for hypotensive activity by measuring the average change in mean arterial blood pressure in mmHg after 24 hr at 50 mg/Kg oral dosing of a conscious rat; type: functional, Artery
In short: (§1)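 Restrained (towel-wrapped, to raise sympathetic tone) conscious female Sprague-Dawley rats with chronic indwelling aortic cannulas exteriorized at the nape; blood pressure recorded directly by transducer before and 4 and 24 h after oral dosing. Compound suspended in carboxymethylcellulose vehicle, 10 mL/kg; doses 50 to 0.05 mg/kg. Two rats averaged per time point; average change ≥5 mmHg taken as significant (p < 0.05).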

Rattus norvegicus [2] = experiment: Compound was tested for hypotensive activity by measuring the average change in mean arterial blood pressure in mmHg after 4 hr at 50 mg/Kg oral dosing of a conscious rat; type: functional, Artery; in short: as §1
Rattus norvegicus [3] = experiment: Hypotensive activity in conscious rat 24 hr after 5 mg/kg p.o. administration.; type: functional; conditions: route oral; in short: as §1
Rattus norvegicus [4] = experiment: Hypotensive activity in conscious rat 4 hr after 5 mg/kg p.o. administration.; type: functional; conditions: route oral; in short: as §1
Mus musculus [5] = species on record: Mus musculus; experiment: Lowest dose of compound associated with clinical signs.; type: functional
Mus musculus [6] = species on record: Mus musculus; experiment: Lowest dose of compound associated with unacceptable clinical signs.; type: functional
[7] = Acute toxicity was determined in mice; type: organism-based; conditions: mouse, in vivo
Rattus norvegicus [8] = experiment: Compound was tested for hypotensive activity by measuring the average change in mean arterial blood pressure in mmHg after 24 hr at 0.5 mg/Kg oral dosing of a conscious rat; type: functional, Artery; in short: as §1
Rattus norvegicus [9] = experiment: Compound was tested for hypotensive activity by measuring the average change in mean arterial blood pressure in mmHg after 4 hr at 0.5 mg/Kg oral dosing of a conscious rat; type: functional, Artery; in short: as §1
Rattus norvegicus [10] = experiment: Compound was tested for hypotensive activity by measuring the average change in mean arterial blood pressure in mmHg after 24 hr at 1 mg/Kg oral dosing of a conscious rat; type: functional, Artery; in short: as §1
Rattus norvegicus [11] = experiment: Compound was tested for hypotensive activity by measuring the average change in mean arterial blood pressure in mmHg after 4 hr at 1 mg/Kg oral dosing of a conscious rat; type: functional, Artery; in short: as §1
Mus musculus [12] = species on record: Mus musculus; experiment: Lowest dose of compound associated with clinical signs; NA is Not Acceptable.; type: functional, organism-based
Rattus norvegicus [13] = experiment: Compound was tested for hypotensive activity by measuring the average change in mean arterial blood pressure in mmHg after 24 hr at 0.05 mg/Kg oral dosing of a conscious rat; type: functional, Artery; in short: as §1
Rattus norvegicus [14] = experiment: Compound was tested for hypotensive activity by measuring the average change in mean arterial blood pressure in mmHg after 24 hr at 0.15 mg/Kg oral dosing of a conscious rat; type: functional, Artery; in short: as §1
Rattus norvegicus [15] = experiment: Compound was tested for hypotensive activity by measuring the average change in mean arterial blood pressure in mmHg after 24 hr at 1.5 mg/Kg oral dosing of a conscious rat; type: functional, Artery; in short: as §1
Rattus norvegicus [16] = experiment: Compound was tested for hypotensive activity by measuring the average change in mean arterial blood pressure in mmHg after 24 hr at 15 mg/Kg oral dosing of a conscious rat; type: functional, Artery; in short: as §1
Rattus norvegicus [17] = experiment: Compound was tested for hypotensive activity by measuring the average change in mean arterial blood pressure in mmHg after 4 hr at 0.05 mg/Kg oral dosing of a conscious rat; type: functional, Artery; in short: as §1
Rattus norvegicus [18] = experiment: Compound was tested for hypotensive activity by measuring the average change in mean arterial blood pressure in mmHg after 4 hr at 0.15 mg/Kg oral dosing of a conscious rat; type: functional, Artery; in short: as §1
Rattus norvegicus [19] = experiment: Compound was tested for hypotensive activity by measuring the average change in mean arterial blood pressure in mmHg after 4 hr at 1.5 mg/Kg oral dosing of a conscious rat; type: functional, Artery; in short: as §1
Rattus norvegicus [20] = experiment: Compound was tested for hypotensive activity by measuring the average change in mean arterial blood pressure in mmHg after 4 hr at 15 mg/Kg oral dosing of a conscious rat; type: functional, Artery; in short: as §1

Structure (SMILES)	Activity (Rattus norvegicus [1])	Activity (Rattus norvegicus [2])	Activity (Rattus norvegicus [3])	Activity (Rattus norvegicus [4])	Dose (Mus musculus [6])	LD50 [7]	Activity (Rattus norvegicus [8])	Activity (Rattus norvegicus [9])	further results
Cc1cc(N2CCN(C(=O)c3ccc(Nc4ccnc5cc(C(F)(F)F)ccc45)cc3)CC2)nc(N)n1	-4 mmHg	-3 mmHg	–	–	–	–	–	–	–
O=C(c1ccc(Nc2ccnc3cc(C(F)(F)F)ccc23)cc1)N1CCN(c2ccccc2)CC1	-13 mmHg	4 mmHg	–	–	–	–	–	–	–
CSc1nccc(N2CCN(C(=O)c3ccc(Nc4ccnc5cc(C(F)(F)F)ccc45)cc3)CC2)n1	–	–	-16 mmHg	-8 mmHg	–	–	–	–	–
O=C(c1ccc(Nc2ccnc3cc(C(F)(F)F)ccc23)cc1)N1CCN(c2ccccn2)CC1	–	–	-13 mmHg	-10 mmHg	316 mg/kg	1400 mg/kg	-2 mmHg	2 mmHg	Dose (Mus musculus [5]): <100 mg/kg
COc1ccccc1N1CCN(S(=O)(=O)c2ccc(Nc3ccnc4cc(C(F)(F)F)ccc34)cc2)CC1	–	–	-14 mmHg	-1 mmHg	–	–	–	–	–
O=C(c1ccc(Nc2ccnc3cc(C(F)(F)F)ccc23)cc1)N1CCN(c2ccc(F)cc2)CC1	–	–	-10 mmHg	-11 mmHg	–	–	–	–	Activity (Rattus norvegicus [10]): 1 mmHg; Activity (Rattus norvegicus [11]): -12 mmHg
O=C(c1ccc(Nc2ccnc3cc(C(F)(F)F)ccc23)cc1)N1CCN(S(=O)(=O)c2ccc(Cl)cc2)CC1	–	–	-34 mmHg	-20 mmHg	>3160 mg/kg	> 3160 mg/kg	-15 mmHg	-13 mmHg	Dose (Mus musculus [5]): <100 mg/kg
Fc1ccc(N2CCN(Cc3ccc(Nc4ccnc5cc(C(F)(F)F)ccc45)cc3)CC2)cc1	-18 mmHg	-4 mmHg	–	–	–	–	–	–	Activity (Rattus norvegicus [4]; 5 mg/kg): -7 mmHg and -9 mmHg
O=C(c1ccc(Nc2ccnc3cc(C(F)(F)F)ccc23)cc1)N1CCC(O)(c2ccc(Cl)cc2)CC1	–	–	–	–	<100 mg/kg	237 mg/kg	-22 mmHg	-19 mmHg	DOSE (Mus musculus [12]): Not acceptable
O=C(c1ccc(Nc2ccnc3cc(C(F)(F)F)ccc23)cc1)N1CCN(S(=O)(=O)c2ccc(F)cc2)CC1 [LOSULAZINE]	–	–	–	–	>3160 mg/kg	> 3160 mg/kg	-15 mmHg	-10 mmHg	Dose (Mus musculus [5]): 100 mg/kg; Activity (Rattus norvegicus [13]): -2 mmHg; Activity (Rattus norvegicus [14]): -14 mmHg; Activity (Rattus norvegicus [15]): -21 mmHg; Activity (Rattus norvegicus [16]): -25 mmHg; Activity (Rattus norvegicus [17]): -6 mmHg; Activity (Rattus norvegicus [18]): -12 mmHg; Activity (Rattus norvegicus [19]): -17 mmHg; Activity (Rattus norvegicus [20]): -19 mmHg
COc1ccc(S(=O)(=O)N2CCN(C(=O)c3ccc(Nc4ccnc5cc(C(F)(F)F)ccc45)cc3)CC2)cc1	–	–	-3 mmHg	-6 mmHg	–	–	–	–	–
COc1ccc(N2CCN(C(=O)c3ccc(Nc4ccnc5cc(C(F)(F)F)ccc45)cc3)CC2)cc1	-18 mmHg	-19 mmHg	–	–	–	–	–	–	–
Cc1ccc(S(=O)(=O)N2CCN(C(=O)c3ccc(Nc4ccnc5cc(C(F)(F)F)ccc45)cc3)CC2)cc1	–	–	-25 mmHg	-42 mmHg	–	–	–	–	–

Source: ChEMBL document CHEMBL1123201, “7-(Trifluoromethyl)-4-aminoquinoline hypotensives: novel peripheral sympatholytics” (J Med Chem, 1986)
